HTR2A ag – mouse HTR2A agonism via beta-arrestin recruitment; P35363; CHO-K1 mHTR2A beta-arrestin complementation, luminescence; percent of 30 µM serotonin response; activation, % at 7.6 µM; 360,000 tested, 0.66% active; AID 624169;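 active means activation above a run cutoff, the mean activation of all tested compounds plus 3 SD, cut at about 14% in these data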;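 further: 0% = plate median of compound wells and 100% = 30 µM serotonin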
dFosB act-1 – enhances mouse delta FosB homodimer DNA binding; P13346; 340,000 tested, 0.99% active; activation, % at 25 µM; purified delta FosB, TAMRA-CDK5 oligo fluorescence polarization; percent of positive-control signal above neutral wells;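 active means mean activation above about 17%, with every replicate also reaching it, limit read from the data, passing the limit was not always enough; inconclusive means only one of the two conditions met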
Target sequence (P13346 whole entry, looked up): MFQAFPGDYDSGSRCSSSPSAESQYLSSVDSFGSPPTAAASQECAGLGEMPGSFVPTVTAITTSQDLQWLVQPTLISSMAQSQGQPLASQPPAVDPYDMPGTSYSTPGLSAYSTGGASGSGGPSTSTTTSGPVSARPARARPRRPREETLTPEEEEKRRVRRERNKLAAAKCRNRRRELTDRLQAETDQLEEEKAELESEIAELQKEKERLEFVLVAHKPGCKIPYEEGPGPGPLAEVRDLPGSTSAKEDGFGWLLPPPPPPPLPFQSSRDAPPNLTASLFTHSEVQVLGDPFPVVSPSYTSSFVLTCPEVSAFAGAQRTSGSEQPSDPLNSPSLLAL
VIM-2 inh – blocks Pseudomonas aeruginosa VIM-2 metallo-beta-lactamase; purified VIM-2, nitrocefin hydrolysis, epi-absorbance fluorescence; inhibition, % at 5.6 µM; 290,000 tested, 0.89% active; AID 1527;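 active means inhibition above the mean of all tested compounds plus 3 SD, cutoff set per screening run, cut at about 7.5% in these data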;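 further: red hydrolysis product quenches plate fluorescence so inhibitors raise well fluorescence; 0% = enzyme with DMSO and 100% = DMSO without enzyme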
IMP-1 inhibitor – blocks Pseudomonas aeruginosa IMP-1 metallo-beta-lactamase | purified IMP-1, nitrocefin hydrolysis, epi-absorbance fluorescence | AID 1556 | 290,000 tested, 0.45% active | inhibition, % at 5.6 µM;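 active means inhibition above the mean plus 3 SD of all compounds in the same screening run, cut at about 4.5% in these data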;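 further: 0% = IMP-1 with DMSO and 100% = DMSO wells lacking enzyme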
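Assay system: purified IMP-1; Quantity: IMP-1 0.2 nM before substrate addition; Medium: HEPES buffer pH 7.1 with ZnSO4 and Brij 35; Incubation: 15 min enzyme–compound preincubation, then 25 min nitrocefin reaction, 25 °C; Signal: fluorescence quenching readout, ex 480/em 530 nm; Controls: DMSO with and without IMP-1; Repeats: singlicate testing.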
dFosB act-2 – enhances mouse delta FosB homodimer binding to DNA | activation, % at 24.9 µM | shares compounds with dFosB act-1 | purified delta FosB, TAMRA-CDK5 oligo fluorescence polarization; normalised: neutral wells 0, positive control 100 | 2,400 tested, under 10 active | AID 588690;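 active means highest replicate activation at or above 34% and every replicate reaching that threshold; inconclusive means meets only one of the two criteria; inactive means meets neither criterion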;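 further: higher polarization means more probe DNA bound by delta FosB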
An asterisk follows results filed as active; ? = inconclusive; / = not tested or not shown. The list is not random: actives were taken first. Their share in the collection is about 2.5%.

SMILES	HTR2A ag	dFosB act-1	VIM-2 inh	IMP-1 inhibitor	dFosB act-2
CCC(C)(C)NC(=O)CN(C(=O)c1csnn1)c1cccc2c1CCCC2	2	-9	-1	-1	/
CSc1nsc(SC)c1NC(=O)Nc1ccccc1C	1	33*	-3	-1	7
Cc1ccc(/C=N\NC(=O)CNC(=O)C23CC4CC(CC(C4)C2)C3)o1	0	-8	-1	-2	/
CC(C)CCN1C(=O)c2ccc(C(=O)Nc3c[nH]c(=O)[nH]c3=O)cc2C1=O	-2	8	0	-2	/
CCOc1ccc(-n2nnnc2SCC(=O)Nc2cccc(O)c2)cc1	4	-2	-1	-3	/
CCOc1ccc2c(C)nc(NC3=NC(C)(C)C=C(C)N3)nc2c1	-4	26*	-2	-4	?
COc1ccc(/C=C/C(=O)NC(=S)NNC(=O)[C@H]2C[C@@H]2c2ccccc2)cc1OC	-5	71*	-3	-1	4
O=C(Cc1csc(Nc2nc(=S)[nH]c3ccccc23)n1)NCc1ccccc1Cl	0	49*	-4	-3	7
CCN1CCN(C(=O)c2ccc3c(c2)c(C)c(C)n3Cc2ccccc2)CC1	-10	-10	-2	-1	/
Cc1cnc(NC(=O)c2cc3c(C)nn(Cc4ccccc4Cl)c3s2)s1	2	30*	-2	-3	7
CC(NC(=O)COc1ccc(S(=O)(=O)N2CCOCC2)cc1)c1ccccc1 (stereo not drawn)	3	-6	/	/	/
COC(=O)COc1ccc2oc(=O)cc(-c3cc4cccc(OC)c4o3)c2c1	-2	52*	-2	9.7*	1
CC(C)c1nc(SCC(=O)Nc2ccc3c(c2)OCCO3)c2c(=O)n(C)c(=O)n(C)c2n1	-1	24*	-1	-3	8
COc1cc(NC(=S)NC(=O)C(C)C)ccc1NC(=O)c1cc2ccccc2o1	5	1	-3	-4	/
CC(NC(=O)COC(=O)c1cc2ccccc2cc1O)c1ccccc1 (stereo not drawn)	1	24*	/	/	1
Cc1ccc(-c2nn(CC(=O)NC(C)c3ccccc3)c(=O)c3ccccc23)cc1 (stereo not drawn)	0	28*	-1	-1	-22
O=C(Nc1ccc(-n2ccc(C(F)(F)F)n2)cc1)Nc1cccc(Cl)c1	-5	29*	-3	-2	6
C[C@H]1CN([C@@H](C)CO)C(=O)c2cccc(NC(=O)Nc3ccc(C(F)(F)F)cc3)c2O[C@@H]1CN(C)S(=O)(=O)c1ccccc1	2	29*	/	/	4
COc1ccc(O)c(C(=O)c2cnn(C(=O)c3cccc(S(=O)(=O)N(C)C)c3)c2)c1	4	37*	/	/	1
Cc1ccc(-c2csc3ncnc(-n4cnc5ccccc54)c23)cc1	0	0	-1	-2	/
COc1ccc(S(=O)(=O)N(C)C)cc1NC(=O)C1CCN(c2ncnc3sc(C)c(C)c23)CC1	-11	47*	/	/	0
C/C(CC(=O)Nc1ccc(N(C)C)cc1)=N\NC(=O)c1ccc(C(C)(C)C)cc1	-3	-6	-2	-4	/
O=C(/C=C/c1ccccc1Cl)Nc1ccc2c(c1)C(=O)NC2=O	-4	20*	0	-2	0
O=C(/C=C/c1ccc(Cl)cc1Cl)c1nc2ccccc2[nH]1	2	40*	-1	-2	6
Cn1cnnc1Sc1cc(N2CCN(S(=O)(=O)c3ccc4ccccc4c3)CC2)ccc1[N+](=O)[O-]	1	19*	-1	0	-1
SMILES	HTR2A ag	dFosB act-1	VIM-2 inh	IMP-1 inhibitor	dFosB act-2
CS(=O)(=O)c1ccc(Oc2ccc(-c3nnco3)cc2)c([N+](=O)[O-])c1	3	-10	-1	-1	/
CC1(C)CC(N=c2cc(-c3ccccc3)oc3ccc(Cl)cc23)CC(C)(C)N1	-8	40*	-4	-2	-3
C/C(=N/NC(=O)c1ccc2c(c1)OCO2)c1ccc(NC(=O)C(F)(F)F)cc1	-2	28*	-2	-2	1
CCN(CC)S(=O)(=O)c1ccc2[nH]c(=O)cc(C(=O)NCc3ccccc3)c2c1	10	0	-4	-3	/
CN[C@H](C)C(=O)NC[C@H]1O[C@@H](n2ccc(N)nc2=O)[C@H](O)[C@@H]1O	5	/	/	/	/
COc1cc2c(cc1NC(=O)Nc1ccccc1)oc1ccccc12	-4	19*	-5	-3	5
CCOC(=O)C1=C(C)NC(C)=C(C(=O)OCC)C1C(=O)OCC(=O)NC1CCCCC1	1	-14	/	/	/
COc1cc(C(=O)N2CCCCC2c2cc(C(=O)NC(C)C)no2)cc(OC)c1C (stereo not drawn)	-4	/	/	/	/
CCCCC(=O)N/N=C/c1ccc(-c2ccc([N+](=O)[O-])cc2)o1	-2	-5	-2	1	/
CCOC(=O)c1[nH]c2c(c1C)C(=O)CC(c1ccc(F)cc1)C2 (stereo not drawn)	0	21*	-1	-1	3
CCC1CCc2sc(C(=O)NC3CCN(Cc4ccccc4)CC3)cc2C1 (stereo not drawn)	-18	29*	/	/	1
Cc1ccc(-c2cc(C(=O)NCc3ccc4c(c3)OCO4)[nH]n2)c(O)c1C	-8	21*	-5	-2	-2
CCc1cccc(C)c1NC(=O)c1ccccc1	-1	-2	-7	-4	/
CCN(CC(=O)Nc1c(F)cccc1F)C(=O)COc1ccc2c(C)cc(=O)oc2c1	10	-4	2	-1	/
CC(C)C[C@H]1CNC(=S)N1CC1CCCN1C[C@H](CC(C)C)N1C[C@H](Cc2ccc(O)cc2)N(CC2CCCCC2)C1=S (stereo partly drawn)	-9	27*	/	/	5
CCCCc1ccc(NC(=O)N2CCN(c3cc(C)nc4ccccc34)CC2)c(C)c1	-2	37*	-2	-1	3
COc1ccc(OC)c(-c2csc(N(C)C(=O)c3ccco3)n2)c1	0	19*	-2	-1	8
CN(CC(=O)Nc1cccc(Cl)c1)S(=O)(=O)c1ccc2c(c1)n(C)c(=O)c(=O)n2C	10	46*	-5	-1	0
N=c1c(C(=O)NCC2CCCO2)cc2c(=O)n3ccccc3nc2n1Cc1ccco1 (stereo not drawn)	-4	-5	3	-4	/
CC(C)N1CCc2c(sc(NC(=O)c3nc4ccccc4s3)c2C(N)=O)C1	-1	-29	-1	-3	/
O=c1[nH]c2cc3c(cc2cc1C(c1nnnn1Cc1ccccc1)N1CCCCCC1)OCCO3 (stereo not drawn)	-3	28*	1	0	8
Cc1ccc(-n2c(SCC(=O)Nc3nccs3)nc3c(c2=O)SCC3)cc1	1	38*	-2	-3	1
O=C(NCCC1=CCCCC1)C1CCC(CNS(=O)(=O)c2ccccc2)CC1 (stereo not drawn)	-5	-2	-4	-3	/
COc1ccc(C(=O)Nc2nc(-c3ccccc3)c(C(C)=O)s2)c(OC)c1	2	32*	-1	-1	3
COc1cc2ccccc2cc1C(=O)N(CCN(C)C)c1nc2c(C)cccc2s1	-7	29*	-1	-3	6
O=C(CCl)NNC(=O)c1c(O)c2ccccc2[nH]c1=O	-5	-9	1	-2	/
